Laboratory results published in the EternaBench riboswitch data.

Test system: MS2 coat protein
Assay: apparent Kd, MS2 coat protein; higher = weaker binding; RNA-MaP array; FMN 200 µM where present
In short: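 Each design was made on Illumina sequencing-chip clusters by stalled E. coli RNA polymerase and titrated with SNAP-549-labelled MS2 coat protein from 0.7 or 1.5 nM, doubling to 3 µM, in the absence and then the presence of constant ligand. The buffer was 100 mM Tris-HCl pH 7.5, 80 mM KCl, 4 mM MgCl2, BSA, DTT, yeast tRNA and Tween-20. The apparent Kd is the median of filtered per-cluster fits of binding curves, with green signal normalised to red-channel RNA signal and control-cluster median Fmax.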

[1] = designed as: ON switch for flavin mononucleotide, no ligand
[2] = ligand present: flavin mononucleotide, designed as: ON switch for flavin mononucleotide
[3] = designed as: OFF switch for flavin mononucleotide, no ligand
[4] = ligand present: flavin mononucleotide, designed as: OFF switch for flavin mononucleotide

| Sequence | apparent Kd [1] | apparent Kd [2] | apparent Kd [3] | apparent Kd [4] |
| --- | --- | --- | --- | --- |
| UGUUAUUAGACAGGAUAUUGAAUGUUAAGUAUUAACAUGAGGAUCACCCAUGUAUUUCAUUCGUACAAGAAGGGUCAUGUUCCU | 0.166 µM | 0.202 µM | – | – |
| UGUUGAUAGCAGAAGGACAUGAGGAUCACCCAUGUACGGAUACAAAUAUAUGUAGGAUAUGCUAUUGACUAAGAGUGAGCGUUC | – | – | 0.00578 µM | 0.00787 µM |
| UGUUGAUAGCAGAAGGACAUGAGGAUCACCCAUGUAUGGAUACAAAUAUAUGUAGGAUAUGCUAUUAACUAAGAGUGAGCGUUC | – | – | 0.00912 µM | 0.0244 µM |
| UGUUGGAGCAGAGGAUAUACAUGAGGAUCACCCAUGUAAUAAAGUGAAGCCUGGAAACAGGCAAUGUAGAAGGCUGCUCCGACA | – | – | 0.0101 µM | 0.0736 µM |
| UGUUGUAUUACAGGAUAUCUAUGAUUUUGAUUUAGAGAAGGGUAUUCACAUGAGGAUCACCCAUGUAUAUACGAGGAAGUUGUG | 0.0512 µM | 0.0544 µM | – | – |
| UGUUGUAUUACAGGAUAUCUAUGAUUUUUAUUUAGAGAAGGGUAUUCACAUGAGGAUCACCCAUGUAUAUACGAGGAAGUUGUG | 0.0461 µM | 0.0517 µM | – | – |
| UGUUGUAUUACAGGAUAUCUAUUAUUUGUAUUUAGAGAAGGGUAUUCACAUGAGGAUCACCCAUGUAUAUACGAGGAAGUUGUG | 0.0613 µM | 0.0586 µM | – | – |
| UGUUGUUCAGGAUAUGAUGUAUAAUACAUGAGGAUCACCCAUGUGGGUCCUGAUUUGGCGUCAGAAGGGAAUGUUG | – | – | 0.0883 µM | 0.146 µM |
| UGUUUGUGAGGAUAUCCAAUAUAUGACAUGAGGAUCACCCAUGUUUCCACUCGUACCUCCGGAGAAGGCACUGCGU | – | – | 0.0291 µM | 0.026 µM |
| UGUUUUCAUGUAGGAUAUGCUUGUCGUAGAUACGCAGAAGGACAUGAGGAUCACCCAUGUUAAAGCGACAGAGUAUAGAUUCUU | – | – | 0.0163 µM | 0.0223 µM |
| UGUUUUCAUGUAGGAUAUGCUUGUCGUAGAUACGCAGAAGGACAUGAGGAUCACCCAUGUUAAUGCGACAGAGUUUAGAUUCUU | – | – | 0.0175 µM | 0.0319 µM |
| UGUUUUUAUGUGAGGAUAUGGGUUUGGUUGCGGGCUUAGAAGGUACAUGAGGAUCACCCAUGUACUUUGUGCAU | – | – | 0.0164 µM | 0.017 µM |
| UUAAAUCAUGUAGGAUAUGCAUGGCGAAGCUACGCAGAAGGACAUGAGGAUCACCCAUGUUAUAGCGACCAAGUAAGGUUGCAA | – | – | 0.0916 µM | 0.197 µM |
| UUAAAUCAUGUAGGAUAUGCAUGGCGAAGCUACGCAGAAGGACAUGAGGAUCACCCAUGUUAUAGCGACCAAGUUAGGUUGCAA | – | – | 0.0887 µM | 0.211 µM |
| UUAAAUCAUGUAGGAUAUGCAUGGCGAAGCUACGCAGAAGGACAUGAGGAUCACCCAUGUUAUAGCGUCCAAGUAAGGAUGCAA | – | – | 0.0848 µM | 0.269 µM |
| UUAACAUGAGGAUCACCCAUGUCGUGCAAGAUGAGUUCUGGUGAGGAUAUACAUGGUAAAGAACUGUAGAAGGCACUGGGUACA | 0.29 µM | 0.139 µM | – | – |
| UUAACAUGAGGAUCACCCAUGUCGUGCUAGAUGAGUUCUGGUGAGGAUAUACAUGGUAAAGAACUGUAGAAGGCACUGGGUACA | 0.309 µM | 0.336 µM | – | – |
| UUAAGCAAGGAGAAGGCCCAGGUGGGCCAUCACAUGAGGAUCACCCAUGUGGGAGGAUAUCCGGGCCCACGCUUAUCCGCGGGC | – | – | 0.0076 µM | 0.0126 µM |
| UUAAUCUAUACAGGAUAUCCAUACGCUGCAUACGGAGAAGGGUAACAAUCAUGAGGACAUGAGGAUCACCCAUGUUUUGAGCAU | 0.0428 µM | 0.0263 µM | – | – |
| UUAAUUAACAAGAAGGCAUACAUGAGGAUCACCCAUGUUCUACAUGGAUAAUGAGGAUAUUGCUAAUACAUGAGGAUCACCCAU | – | – | 0.0536 µM | 0.0508 µM |
| UUAAUUAAUUAAUUCGUCAUUACAUGAGGAUCACCCAUGUAUAAGGAUAUGCAGUGGAAUACACUGCAGAAGGUAUACAAGACG | – | – | 0.0184 µM | 0.0266 µM |
| UUAAUUUGAUGAUAUUAUGACAUUAGAAGGCUGUACAUGUUGAUACAUGAGGAUCACCCAUGUAUAGAGGAUAUAGACAAUUUU | – | – | 0.0409 µM | 0.0917 µM |
| UUAAUUUUAUGAUAUUAUGACAUUAGAAGGCUGUACAUGUUGAUACAUGAGGAUCACCCAUGUAUAGAGGAUAUAGACAAUUUU | – | – | 0.0324 µM | 0.0639 µM |
| UUACAUACAAAGGUACAUGAGGAUCACCCAUGUUUGUUGGGAAGAAGGGUAACAGUACUACAUAUAUAGGAUAUUUCACAAAUA | 0.122 µM | 0.0866 µM | – | – |
| UUACCUCAUGAGAAGGCGAUCAUGAAACAUGAUCGAGGAUAUCAUGUAAACAUGAGGAUCACCCAUGUAUGGGUAUUAUGGUAG | 0.198 µM | 0.0568 µM | – | – |
| UUACCUUAUGAGAAGGCGAUCAUGAAACAUGAUCGAGGAUAUCAUGUAAACAUGAGGAUCACCCAUGUAUGGGUAUUAUGGUAG | 0.133 µM | 0.0325 µM | – | – |
| UUACCUUAUGAGAAGGCGGUCAUGAAACAUGAUCGAGGAUAUCAUGUAAACAUGAGGAUCACCCAUGUAUGGGUAUUAUGGUAU | 0.142 µM | 0.0273 µM | – | – |

| Sequence | apparent Kd [1] | apparent Kd [2] | apparent Kd [3] | apparent Kd [4] |
| --- | --- | --- | --- | --- |
| UUACUCAUGUAAGGAUAUGCAGCCGAAACGGCUGUAGAAGGUACUAAAAUACAUGAGGAUCACCCAUGUCUUUUUAAUUUAGAC | 0.103 µM | 0.0746 µM | – | – |
| UUACUCAUGUAAGGAUAUGCAGCCGUUUCGGUUGCAGAAGGUACUAUAAUACAUGAGGAUCACCCAUGUCUUUUUAAUUUAGAC | 0.0784 µM | 0.0396 µM | – | – |
| UUAGAAUUUGCAGGAUAUUGUAUUUUAUUACAUCAAGAAGGGCAUUACAUGAGGAUCACCCAUGUUAACAUGGUUAUAAAUUUU | – | – | 0.0948 µM | 0.0295 µM |
| UUAGAUUAUGAAGGAUAUGGAUCUUAUUAUUAACCAGAAGGUCAACUCAACAUGAGGAUCACCCAUGUAUAAAGGGUAUUAGUU | – | – | 0.134 µM | 0.132 µM |
| UUAGCAUACCGAGGAUAUUCAUAUAAUAAAUAAACAUGAGGAUCACCCAUGUGGCGAAAGCCUAGGGAGAAGGCGGAAUGCUUU | 0.177 µM | 0.0281 µM | – | – |
| UUAGGACGAAACAUGAGGAUCACCCAUGUGUUAUAAUUAAUAUAGGAUAUGUUUAUACUUUUUGGGCAGAAGGAUGAUAUUGCU | 0.0198 µM | 0.0168 µM | – | – |
| UUAGGAUCAGGAUAUGAUGUUUUAAACAUGAGGAUCACCCAUGUAGAUCCUGAAUCAACAUCAGAAGGGAUAAUUU | – | – | 0.0566 µM | 0.184 µM |
| UUAGUCAUGUGACGUGUUGACAUUCCAGAAGGGCCACAUGAGGAUCACCCAUGUCGAAGAAACAGGCAGGAUAUGGACCAAUGG | 0.043 µM | 0.0112 µM | – | – |
| UUAUCUAUGUAAGGAUAUCGAUGAUAUACGCAUCCGACAUGAGGAUCACCCAUGUUAUAUUUUGUCGAGAAGGUACAUUGUCGG | 0.0468 µM | 0.0503 µM | – | – |
| UUAUGUCGCGUAGGAUAUCACUAGAGUUGUAAUUUAAUUGUAAUUUCGAUGUGAGAAGGACGUACACAUGAGGAUCACCCAUGU | – | – | 0.0195 µM | 0.0163 µM |
| UUAUUAUAUGUAGGAUAUGCAUAUUAUUAUUAUGCAGAAGGACAUGAGGAUCACCCAUGUAUAUUAUUAUUAUAUAUUAUAUGU | – | – | 0.0412 µM | 0.0861 µM |
| UUAUUAUAUGUAGGAUAUGCAUAUUAUUAUUAUGCAGAAGGACAUGAGGAUCACCCAUGUAUAUUAUUAUUAUAUAUUAUGUAU | – | – | 0.0363 µM | 0.061 µM |
| UUAUUAUAUGUAGGAUAUGCAUAUUAUUAUUAUGCAGAAGGACAUGAGGAUCACCCAUGUAUGUUAUUAUUAUAUAUUAUAUAU | – | – | 0.0261 µM | 0.0347 µM |
| UUAUUUAGUGUGAGGAUAUGCUGGUCCUUGGAUCAGCAGAAGGCACAUGAGGAUCACCCAUGUAAUAUAUUAAU | – | – | 0.091 µM | 0.305 µM |
| UUAUUUAGUGUGAGGAUAUGCUGGUCGAUAGAUCAGCAGAAGGCACAUGAGGAUCACCCAUGUAAUAUAUUAAA | – | – | 0.0589 µM | 0.248 µM |
| UUAUUUUGUCAAGGAUAUGUAUUAUUGAUUUGAAAACAUGAGGAUCACCCAUGUAUAUGGUGGGAACAGAAGGUGAAUAAGUAA | – | – | 0.248 µM | 0.235 µM |
| UUCAGACAUGAGGAUCACCCAUGUGAGGAUAUGAUGCGAUCGUCGAAAGACGAUAGCAUCAGAAGGCACGUAUG | – | – | 0.0829 µM | 0.135 µM |
| UUCAGCUCGUGAGGAUAUACAUGUGCUGGAAACAGCACUAUUGAGUUCACAUGAGGAUCACCCAUGUAGAAGGCACGAGCUGAG | – | – | 0.0152 µM | 0.0279 µM |
| UUCAGCUCGUGAGGAUAUACAUGUGCUGGAAACAGCACUAUUGUGUUCACAUGAGGAUCACCCAUGUAGAAGGCACGAGCUGAG | – | – | 0.0186 µM | 0.0821 µM |
| UUCAUCAAUGAAGGAUAUCUAUAUCCAACAUGAGGAUCACCCAUGUUGAGGAUCACCCAUGUAAAGGAGAAGGUUAAUAUAACU | 0.0359 µM | 0.0314 µM | – | – |
| UUCAUCAAUGAAGGAUAUCUAUGUCCAACAUGAGGAUCACCCAUGUUGAGGAUCACCUAUGUGUAGGAGAAGGUUAAUAUAACU | 0.00798 µM | 0.00638 µM | – | – |
| UUCAUGUGAGGAUAUGCGGCACCAGGCAAGCCUAGUGCUGAGCAGAAGGCACAUGAGGAUCACCCAUGUGCUCC | – | – | 0.0293 µM | 0.0722 µM |
| UUCAUGUUAGGAUAUUCCGCCACAGAGAAAGUCUGUGGAAUGAAGAAGGGACAUGAGGAUCACCCAUGUUCCAA | – | – | 0.0151 µM | 0.0159 µM |
| UUCAUUAACAUGAGGAUCACCCAUGUUGGCCAGUCUCACACCAGAAGGCACGUUGAGCACAGCAGUGAGGAUAUGGGUGACAUA | 0.236 µM | 0.223 µM | – | – |
| UUCCUCAUAACAUGAGGAUCACCCAUGUAUUAAUAGAUAACUGAGGAUAUACUAAUAAUGUUUAUGUAGAAGGCAGAUACAGAU | – | – | 0.0496 µM | 0.106 µM |
| UUCGCUAAGGUGUAGCGAGACACGCAAGAAGGGUGAUGCACAUGAGGAUCACCCAUGUAAGCCUUACAGGAUAUUGCUUGCCGA | 0.899 µM | 0.211 µM | – | – |
| UUCUACAAGUAAGGAUAUCGGCUAUAGUUAACUCGAGAAGGUACAUGAGGAUCACCCAUGUAGUAGAUACAGACUACUGGCUUG | – | – | 0.0109 µM | 0.0133 µM |
